Publication PMC7571300 (ACS Pharmacology & Translational Science, 2020)
Read-outs that look alike come from different tables or passages of the source.

Legend:
EV-A71 2A^pro [1] = molecular target: T1, EV-A71 2A^pro (Enterovirus A71, UniProt B9VUU3); assay: FRET-based enzymatic assay; assay type: biochemical
T1 sequence (B9VUU3 863-1012): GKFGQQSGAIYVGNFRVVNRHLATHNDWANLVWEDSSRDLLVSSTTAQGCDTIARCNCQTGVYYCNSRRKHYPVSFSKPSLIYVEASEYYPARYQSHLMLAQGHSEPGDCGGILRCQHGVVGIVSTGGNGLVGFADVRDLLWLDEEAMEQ

EV-A71 3C^pro [2] = molecular target: T2, EV-A71 3C^pro (Enterovirus A71, UniProt B9VUU3); assay: FRET-based enzymatic assay; assay type: biochemical
EV-D68 3C^pro [3] = molecular target: T3, EV-D68 3C^pro (Enterovirus D68, UniProt A0A097BW19); assay: Thermal shift binding assay; conditions: for Tm change, EV-D68 3C^pro: 4 mM DTT, 40 μM compound (shikonin 10 μM), 3 μM protease
T3 sequence (A0A097BW19 1550-1732): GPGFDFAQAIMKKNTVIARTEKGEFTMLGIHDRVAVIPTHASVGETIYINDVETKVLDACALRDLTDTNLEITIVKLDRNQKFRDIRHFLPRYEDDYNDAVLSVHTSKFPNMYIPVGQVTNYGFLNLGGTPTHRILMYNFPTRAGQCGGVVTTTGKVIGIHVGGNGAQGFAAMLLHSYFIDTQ
Procedure, shortened: (§1)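 3Cpro (EV-A71/7D3 or EV-D68 US/KY/14–18953; codon-optimised, pET28b(+), BL21(DE3), 0.5 mM IPTG at 18 °C for 24 h, Ni-NTA purified) was used at 3 μM. Buffer was 50 mM Tris pH 7.0, 150 mM NaCl, 1 mM EDTA, 10% glycerol, with or without 4 mM DTT. Protease was preincubated with test compound or DMSO (30 °C, 30 min), then SYPRO orange (1×) added and a 20–90 °C ramp (0.05 °C/s) run. Tm came from a Boltzmann fit.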

SARS-CoV-2 PL^pro = SARS-CoV-2 PL^pro (Severe acute respiratory syndrome coronavirus 2, UniProt P0DTD1); assay: Thermal shift binding assay; conditions: 4 mM DTT; 40 μM compound (shikonin 10 μM); 3 μM protease
Procedure, shortened: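 SARS-CoV-2 PLpro (ORF1ab 1564–1876, strain WIV04) was expressed from pET28b(+) in BL21(DE3) (0.5 mM IPTG, 18 °C, 24 h), Ni-NTA purified and eluted with 300 mM imidazole. Protein (3 μM) in 50 mM HEPES pH 7.5, 0.01% Triton X-100, with or without 4 mM DTT, sat with test compound or DMSO for 30 min at 30 °C. SYPRO orange (1×) was added and a 20–90 °C ramp at 0.05 °C/s applied. Tm was from a Boltzmann fit.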

in vitro = conditions: human, CC50 (EV-A71 CPE assay conditions), RD cells, no virus, 37 °C, no MgCl2
EV-D68 2A^pro [4] = molecular target: T4, EV-D68 2A^pro (Enterovirus D68, UniProt A0A097BW19); assay: Thermal shift binding assay; conditions: 4 mM DTT; 40 μM compound (shikonin 10 μM); 3 μM protease
T4 sequence (A0A097BW19 863-1009): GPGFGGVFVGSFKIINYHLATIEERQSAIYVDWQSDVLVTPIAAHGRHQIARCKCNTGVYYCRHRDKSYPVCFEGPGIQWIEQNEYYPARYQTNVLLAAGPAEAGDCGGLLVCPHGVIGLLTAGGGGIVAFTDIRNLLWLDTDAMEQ
Procedure, shortened: (§2)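 Codon-optimised 2Apro was expressed in E. coli from pET28b(+), from EV-A71/7D3 or EV-D68 US/KY/14–18953. Protease (3 μM) in 50 mM Tris pH 7.0, 150 mM NaCl, 10% glycerol, with or without 4 mM DTT, was preincubated with test compound or DMSO at 30 °C for 30 min. SYPRO orange (1×) was then added and fluorescence followed over 20–90 °C at 0.05 °C/s. Tm was taken as the transition mid log (Boltzmann model).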

EV-D68 3C^pro [5] = molecular target: T3, EV-D68 3C^pro; assay: biochemical
EV-D68 2A^pro [6] = molecular target: T4, EV-D68 2A^pro; assay: FRET-based enzymatic assay; assay type: biochemical
SARS-CoV-2 M^pro [7] = molecular target: T5, SARS-CoV-2 M^pro (Severe acute respiratory syndrome coronavirus 2, UniProt P0DTD1); assay type: binding
SARS-CoV-2 M^pro [8] = molecular target: T5, SARS-CoV-2 M^pro; assay: Thermal shift binding assay; conditions: for Tm change, SARS-CoV-2 M^pro: 4 mM DTT, 40 μM compound (shikonin 10 μM), 3 μM protease
SARS-CoV-2 = conditions: at 10 μM; cited from earlier work
EV-A71 3C^pro [9] = molecular target: T2, EV-A71 3C^pro; assay: Thermal shift binding assay; conditions: 4 mM DTT; 40 μM compound (shikonin 10 μM); 3 μM protease
Procedure, shortened: as §1

EV-A71 2A^pro [10] = molecular target: T1, EV-A71 2A^pro; assay: Thermal shift binding assay; conditions: 4 mM DTT; 40 μM compound (shikonin 10 μM); 3 μM protease
Procedure, shortened: as §2

[11] = EV-A71 2A^pro IC50, with 4 mM DTT
[12] = EV-A71 3C^pro IC50, with 4 mM DTT
[13] = EV-D68 3C^pro IC50, with 4 mM DTT
[14] = EV-D68 2A^pro IC50, with 4 mM DTT

Row | SMILES | IC50 (EV-A71 2A^pro [1]; EV-A71 2A^pro IC50, no DTT) [µM] | IC50 (EV-A71 2A^pro [1]; [11]) [µM] | IC50 (EV-A71 3C^pro [2]; EV-A71 3C^pro IC50, no DTT) [µM] | IC50 (EV-A71 3C^pro [2]; [12]) [µM] | Tm change, EV-D68 3C^pro (EV-D68 3C^pro [3]) | Tm change, SARS-CoV-2 PL^pro (SARS-CoV-2 PL^pro) | CC50 (in vitro) [µM] | Tm change, EV-D68 2A^pro (EV-D68 2A^pro [4]) | IC50 (EV-D68 3C^pro [5]; EV-D68 3C^pro IC50, no DTT) [µM] | IC50 (EV-D68 3C^pro [5]; [13]) [µM] | IC50 (EV-D68 2A^pro [6]; EV-D68 2A^pro IC50, no DTT) [µM] | IC50 (EV-D68 2A^pro [6]; [14]) [µM] | Ligand binding to M^pro dimer (SARS-CoV-2 M^pro [7]; with 4 mM DTT, 10-40 μM drug) | Ligands bound per M^pro dimer (SARS-CoV-2 M^pro [7]; without DTT, 10-40 μM drug) | Tm change, SARS-CoV-2 M^pro (SARS-CoV-2 M^pro [8]) | Reduction of viral replication, viral titer reduction assay (SARS-CoV-2) | Tm change, EV-A71 3C^pro (EV-A71 3C^pro [9]) | Tm change, EV-A71 2A^pro (EV-A71 2A^pro [10]) | further results
1 | CCN(CC)C(=S)SSC(=S)N(CC)CC [disulfiram] | 11.8 ± 2.1 | > 60 | 1 ± 0.6 | > 60 | no Tm change | no Tm change | 8.3 | no Tm change | 0.6 ± 0.1 | > 60 | 3.5 ± 0.5 | > 60 | completely disrupted | up to three | no Tm change | ~30% | no Tm change | no Tm change | –
2 | O=c1c2ccccc2[se]n1-c1ccccc1 [ebselen] | 5.9 ± 1.1 | > 60 | 1.2 ± 0.7 | > 60 | no Tm change | no Tm change | 17 | no Tm change | 0.1 | > 60 | 3.6 ± 1 | > 60 | – | – | no Tm change | – | no Tm change | no Tm change | Ligand binding to M^pro dimer (SARS-CoV-2 M^pro [7]): completely disrupted; Ligands bound per M^pro dimer (SARS-CoV-2 M^pro [7]): four
3 | CCCCCCNC(=O)n1cc(F)c(=O)[nH]c1=O [carmofur] | 12.9 ± 4.5 | > 60 | 0.4 ± 0.2 | > 60 | no Tm change | no Tm change | 47.2 | no Tm change | 0.3 | > 60 | 6.4 ± 1.3 | > 60 | moderate binding | up to three ligands per dimer | no Tm change | no significant antiviral effect | no Tm change | no Tm change | Tm increase, EV-D68 3C^pro (EV-D68 3C^pro [3]; absence of DTT, 40 μM compound): 0.87 °C; Tm increase, SARS-CoV-2 M^pro (SARS-CoV-2 M^pro [8]; absence of DTT, 40 μM compound): 4.76 °C
4 | CCC[C@H](NC(=O)[C@@H]1[C@H]2CCC[C@H]2CN1C(=O)[C@@H](NC(=O)[C@@H](NC(=O)c1cnccn1)C1CCCCC1)C(C)(C)C)C(=O)C(=O)NC1CC1 [telaprevir] | 1.8 ± 0.9 | 1.3 | – | – | – | – | – | increased the Tm | – | – | 0.1 | – | – | – | – | – | – | increased the Tm | –
5 | CC(C)=CC[C@@H](O)C1=CC(=O)c2c(O)ccc(O)c2C1=O [shikonin] | 36 ± 20.5 | > 60 | 0.5 ± 0.2 | > 60 | no Tm change | no Tm change | 0.8 | no Tm change | 1.2 ± 0.7 | > 60 | 37 ± 14.2 | > 60 | completely disrupted | up to four ligands per dimer | no Tm change | – | no Tm change | no Tm change | –
6 | O=c1sn(-c2cccc3ccccc23)c(=O)n1Cc1ccccc1 [tideglusib] | 3.4 ± 2.9 | > 60 | 1.2 ± 0.1 | > 60 | no Tm change | no Tm change | 16.6 | no Tm change | 0.6 ± 0.3 | > 60 | 1.3 ± 0.7 | > 60 | did not bind | did not bind | no Tm change | no significant antiviral effect | no Tm change | no Tm change | –
